PKA-R2B act – PKA-R2B complex activation. P22694+P31323. PKA-R2B holoenzyme dissociation, Cy5-IP20 fluorescence polarization; R2B truncated from residue 108, S112A mutant; 0% DMSO only, 100% 113 µM cGMP. activation, % at 11.4 µM. 0.079% of 340,000 active. AID 504700;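 active = activation above a cutoff set at the mean over all compounds plus 3 SD, cut at about 18% in these data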;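 note: higher means more holoenzyme dissociation and a rise in polarization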
Target sequence (P31323 whole entry, looked up, other chains not shown, the tested form may be a part): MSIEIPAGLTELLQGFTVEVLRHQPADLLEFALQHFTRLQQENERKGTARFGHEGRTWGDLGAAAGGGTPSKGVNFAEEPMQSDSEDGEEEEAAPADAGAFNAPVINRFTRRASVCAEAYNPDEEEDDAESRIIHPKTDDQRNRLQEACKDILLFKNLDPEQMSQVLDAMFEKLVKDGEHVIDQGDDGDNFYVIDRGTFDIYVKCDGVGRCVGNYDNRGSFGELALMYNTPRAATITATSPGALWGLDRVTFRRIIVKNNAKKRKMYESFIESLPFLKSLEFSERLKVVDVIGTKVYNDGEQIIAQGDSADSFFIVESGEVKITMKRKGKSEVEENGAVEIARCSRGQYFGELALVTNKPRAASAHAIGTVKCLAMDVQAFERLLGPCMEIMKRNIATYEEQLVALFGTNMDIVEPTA
Rin1-Abl PPI inh – blocks binding of human Rin1 to Abl. TR-FRET Rin1/Abl binding, biochemical. inhibition, % at 7.35 µM. AID 588664. 0.4% of 360,000 active; in the data active = inhibition above about 5%, passing the limit was not always enough
PKA-R1A activ – activators of PKA-R1A complex. P00514+P68181. PKA-R1A dissociation, Cy5-IP20 fluorescence polarization; scaled: DMSO 0%, 113 µM cGMP 100%. activation, % at 11.4 µM. 0.083% of 340,000 active. AID 504707;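 active = percent activation above the mean of all tested compounds plus 3 SD, cut at about 19% in these data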;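 note: higher means more PKAc released from R1A so a rise in polarization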
H9c2 protect – myocardial damage modulation in H9c2 cells; H9c2 cardiomyocytes, H2O2 injury protection, ATPLite, 2 h; protection from H2O2 cell death, % at 20 µM; 0.63% of 360,000 active;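 active = compounds giving at least 50% protection of heart cells from peroxide-induced death in the single-dose screen, raw or plate-pattern-corrected value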;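 note: 0% = DMSO wells with peroxide and 100% = DMSO wells without peroxide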
TbMetRS inhib – blocks T. brucei methionyl-tRNA synthetase activity | purified T. brucei MetRS, ATP depletion, Kinase-Glo luminescence | inhibition, % at 11.9 µM | 0.4% of 360,000 active | AID 624268;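 active = inhibition above a per-plate cutoff of the control wells' mean inhibition plus 3 SD, cut at about 5.5% in these data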;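 note: 0% = DMSO wells median and 100% = median of wells with control inhibitor compound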
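assay system = parasite MetRS enzyme | timing = 15 min preincubation, 2 h reaction, all 25 °C | evaluation = percent inhibition relative to median high and low control wells | medium = HEPES buffer containing pyrophosphatase, BSA, spermine, DTT | compound = single dose, 11.9 µM final nominal, 0.9% final DMSO | detection = Kinase-Glo luminescence, ATP depletion format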
Tb MetRS conf – confirmation of Trypanosoma brucei MetRS inhibitors; 93% of 1,400 active; T. brucei MetRS enzyme, luminescence (ATP depletion); inhibition, % at 11.9 µM; AID 624412; shares compounds with TbMetRS inhib; in the data active = inhibition above about 7%
Jurkat cytotox – Jurkat T cell cytotoxicity for MetRS hits | shares compounds with TbMetRS inhib | Jurkat cells viability, ATP luminescence | inhibition, % at 8.3 µM | 12% of 1,400 active | AID 624413; in the data active = inhibition above about 15%;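 note: 0% = vehicle and 100% = reference inhibitor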
Tb MetRS inh FP – T. brucei MetRS inhibition, orthogonal assay | shares compounds with TbMetRS inhib | inhibition, % at 11.9 µM | 44% of 1,400 active | purified T. brucei MetRS, fluorescence polarization; in the data active = inhibition above about 17%;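 note: 0% = vehicle wells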
Numbers without * were called inactive; nt = no result shown. A selection: hits, their analogues and other compounds. The true share with any hit is near 1.5%.

SMILES	PKA-R2B act	Rin1-Abl PPI inh	PKA-R1A activ	H9c2 protect	TbMetRS inhib	Tb MetRS conf	Jurkat cytotox	Tb MetRS inh FP
O=C(NCc1nc2ccccc2[nH]1)C1=C[C@H](c2ccc3c(c2)OCO3)C[C@H](OCCCCO)O1	3	-2	-11	5	69*	89*	-3	76*
Nc1nnc(CC(=O)N/N=C/c2ccc(-c3ccc(F)cc3)o2)s1	nt	0	nt	-5	6.4*	2	6	1
CC(=O)c1cccc(NC(=O)CSc2nnc(C(C)N(C)C)n2Cc2ccccc2)c1 (stereo unspecified)	-1	-3	5	17	5.6*	2	3	-3
NC(=O)Cn1ccc(O)c(Cc2ccc(Cl)cc2Cl)c1=O	3	0	-3	-2	25*	37*	-7	20*
CC(C)Oc1ccc(S(=O)(=O)N2CCCCC2)cc1NC(=O)C1=NN(c2ccccc2)C(=O)CC1	1	5	-1	-3	0	nt	nt	nt
O=S(=O)(c1ccccc1)c1nc(Nc2cccc(O)c2)sc1Cl	-6	1	-14	-22	10*	20*	18*	6
Cc1ccccc1NS(=O)(=O)c1cccc2nsnc12	-5	0	0	0	0	nt	nt	nt
CCOC(=O)C1(Cc2cccc(F)c2)CCN(C(=O)c2ccoc2C)CC1	-6	-1	7	12	0	nt	nt	nt
COc1ccc(/C=N/NC(=O)c2ccn[nH]2)cc1CSc1ccccn1	-6	0	5	5	0	nt	nt	nt
O=Cc1cc([N+](=O)[O-])ccc1N1CCN(Cc2ccc3c(c2)OCO3)CC1	-5	2	-4	-4	8.1*	18*	1	8
CC(NC(=O)Cc1ccccc1)c1ccc(F)cc1 (stereo unspecified)	-8	-4	-1	-6	0	nt	nt	nt
Cc1nc2ccccc2c2oc(C(=O)N3CCc4ccccc4C3)cc12	-10	2	-4	41	8.7*	8.9*	6	11
Cc1cccc(CNc2ccc(C(CC(N)=O)NC(=O)c3cccc(Br)c3)cc2[N+](=O)[O-])c1 (stereo unspecified)	3	-1	-7	-9	0	nt	nt	nt
C[C@H](O)[C@@H]1C(=O)N2CCc3c([nH]c4ccccc34)[C@@H]2C[C@@H]1N(C)C(=O)c1cc(Cl)cc(Cl)c1	nt	2	nt	3	13*	46*	0	20*
CCCNC(=O)C1(C)CCN(C(=O)c2c(Cl)cccc2Cl)C1 (stereo unspecified)	nt	-5	nt	4	0	nt	nt	nt
CN(C(=O)CSc1nc2ccc(Cl)cc2[nH]1)C1CCS(=O)(=O)C1 (stereo unspecified)	2	4	7	-5	11*	36*	4	24*
O=C(Nc1ccc(Cl)c(Cl)c1)Nc1cc(S(=O)(=O)N2CCOCC2)ccc1N1CCCC1	6	2	-7	-16	8.0*	16*	7	5
Cc1ccc2[nH]cc(S(=O)(=O)c3ccc(F)cc3)c(=O)c2c1	3	-2	-1	-4	29*	41*	0	16
O=C(OC(C(=O)NCc1ccco1)c1ccc(Cl)cc1)c1cccs1 (stereo unspecified)	-5	-2	1	2	0	nt	nt	nt
OC(c1cc(F)cc(Cl)c1)c1ncc(-c2ccc(Cl)cc2)[nH]1 (stereo unspecified)	nt	4	nt	-22	34*	69*	12	47*
O=C(Nc1ccc(OC(F)F)cc1)c1cc(S(=O)(=O)N2CCCCC2)ccc1N1CCOCC1	-6	-1	-20	-6	0	nt	nt	nt
O=C(C(=O)N1CCCc2ccccc21)c1c[nH]c2ccccc12	1	0	-3	1	8.2*	13*	7	3
Clc1ccc(OCCCN2CCCCC2)c(Br)c1	-5	1	2	5	17*	28*	3	11
CN(C)Cc1nc2ccccc2c(=O)n1CC(=O)Nc1cccc(S(=O)(=O)N2CCOCC2)c1	-6	1	-2	7	-1	nt	nt	nt
Cc1ccc(NC(=O)C(C)c2cccc(C(=O)c3ccccc3)c2)cc1O (stereo unspecified)	-12	-4	-9	-22	84*	99*	33*	78*
O=C(COC(=O)c1cc([N+](=O)[O-])ccc1NCCO)Nc1cccnc1Cl	3	-2	4	20	1	nt	nt	nt

Screens deposited in PubChem BioAssay by several laboratories.
